In ChEMBL document CHEMBL4513216, “Probing the Open Global Health Chemical Diversity Library for Multistage-Active Starting Points for Next-Generation Antimalarials” (ACS Infect Dis, 2020):

Experiment: Toxicity liver stage against HepG2, at 10uM
Assay type: cell-based
Parameters: test concentration 10 uM, cell line HepG2-A16-CD81EGFP
Details: human, HepG2-A16-CD81EGFP cells; read-out: INHIBITION
In short: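 Uninfected HepG2-A16-CD81EGFP cells, 3 × 10^3 per well, 1536-well, plated on prespotted compound at 10 μM final, parasite-free screening media added to match infected plates; puromycin 10 μM positive, DMSO 0.5% negative; run in parallel with 48 h PbLuc assay at 37 °C, 5% CO2; viability by CellTiter-Glo luminescence, normalized to controls.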

In order of rising cytotoxicity at 10 µM:
1. COC(=O)c1cc2c(=O)n(C3CC3)ccc2nc1C  -47%
2. CCC(=O)N1CCC(Cc2ccccc2-c2cccc(C)c2)(C(N)=O)C1 (stereo not given)  -27.5%
3. Cc1cc(N2CCCC2c2nccnc2C)ncn1 (stereo not given)  -20.8%
4. Cc1noc(C)c1-c1cncc(C2CCCN2Cc2cn(C)cn2)n1 (stereo not given)  -20.4%
5. CC(=O)N1CCC(c2nccnc2-c2ccc(F)c(F)c2)CC1  -19.1%
6. CCc1cnc(CN(C)C2CCN(CCc3cccs3)C2)o1 (stereo not given)  -16.8%
7. Nc1nc2nc(C3CCCN(C(=O)c4cnccn4)C3)ccc2s1 (stereo not given)  -16%
8. c1cnc(N2CCOCC3(CCCN(CC4CC4)C3)C2)cn1 (stereo not given)  -15.8%
9. Cc1cccc(CNC2(CCO)CCOCC2)c1C  -14.9%
10. CCCNC(=O)COc1ccc(C)cn1  -14.5%
11. O=C1[C@H]2CN(Cc3cccs3)C[C@H]2CN1c1cncnc1  -13.8%
12. CN(C)C(=O)c1cccc(NC(=O)N(CCO)Cc2ccsc2)c1  -13.4%
13. CCCn1nc(C2CCNCC2)n(Cc2ccccc2)c1=O  -12.9%
14. Cc1nc(C2CCCN2Cc2nc(C3CC3)no2)no1 (stereo not given)  -12.7%
15. Cc1ccc(F)cc1S(=O)(=O)N(C)CC(N)=O  -12.6%
16. CCOc1ccccc1C(CC(=O)Nc1ccncc1)NC(C)=O (stereo not given)  -12.6%
17. Cc1ccc(C)c(S(=O)(=O)NCCOc2ccc3nnc(C)n3n2)c1  -11.3%
18. COc1c(CNC2CCN(C(C)(C)C)CC2)c(C(C)C)nn1C  -10.9%
19. O=C(NC1CC1)[C@@H]1CCO[C@@H]2CCN(C3CCOCC3)C[C@@H]21  -9.87%
20. N#Cc1cc(NC(=O)C2CC=CC2)ccc1N1CCC(O)CC1  -9.29%
21. CC(C(=O)NCc1ccc(N2CCNC(=O)C2)cc1)n1cncn1 (stereo not given)  -9.21%
22. Cc1ccc(C(=O)N(C)Cc2c(C)noc2C)c(=O)[nH]1  -8.2%
23. CC(NC(=O)NCCCn1cncn1)c1ccc2c(c1)CC(=O)N2 (stereo not given)  -8.01%
24. Cc1ccccc1[C@@H]1CN(C(=O)c2ccc3[nH]nnc3c2)C[C@H]1C(=O)O  -7.21%
25. CCn1cc(Cn2cc(-c3cccc(C(C)N(C)C)c3)nn2)cn1 (stereo not given)  -6.97%
26. CN(C)S(=O)(=O)c1ccc(CN2CCCC2CO)o1 (stereo not given)  -6.88%
27. Cc1nc(C(=O)N2CCc3c(nc(-c4ccncc4)[nH]c3=O)C2)cs1  -6.37%
28. Cc1nc(CN2CCCN(C(=O)CC(C)n3cccc3)CC2)cs1 (stereo not given)  -6.25%
29. Cc1nc2ccccc2c(=O)n1CCC(=O)N1CCSCC1  -6.13%
30. Cc1ccc(C(O)CNCCn2cccn2)cc1C (stereo not given)  -6.11%
31. COc1cc(OC)c(C2SCC(=O)Nc3n[nH]cc32)cc1OC (stereo not given)  -6.08%
32. O=C(Nc1cccc(OCC(F)F)n1)c1ccncc1  -6.02%
33. c1cn(-c2cnc(C3CCNCC3)cn2)cn1  -5.72%
34. CN(Cc1ccco1)C(=O)C1CSCN1C(=O)c1cccnc1 (stereo not given)  -5.28%
35. O=c1[nH]nc2nc(N3CCOCC3)ccn12  -5.08%
36. Cn1cc(CN2CCC3(CC(=O)N(c4ccc5c(c4)OCO5)C3)C2)cn1 (stereo not given)  -4.97%
37. COCC(=O)N1Cc2nc3c(C)c(-c4cccs4)nn3c(O)c2C1  -4.81%
38. Cc1nc[nH]c1C(=O)NCc1cccnc1N(C)C1CCCCC1  -4.12%
39. CN(C)C(=O)NCc1cc2n(n1)CCCN(CC1CCCNC1)C2 (stereo not given)  -4.07%
40. CCc1noc(CN2CCCC2c2noc(C3CC3)n2)n1 (stereo not given)  -3.76%
41. CO[C@@H]1c2ccccc2C2(CCN(C(=O)CNC(=O)C(C)C)CC2)[C@H]1O  -3.26%
42. COCCC1CN(Cc2cn(CCC(N)=O)c3ccccc23)CCO1 (stereo not given)  -3.15%
43. c1cnn(CC2CN(Cc3ccc(-n4ccnc4)cc3)CCO2)c1 (stereo not given)  -3.12%
44. Cc1nc(CCCC(=O)Nc2cccc(N3CCNC3=O)c2)cs1  -2.26%
45. COc1ccc(CN2C[C@H]3CC[C@](O)(c4ccc(C)cn4)[C@H]3C2)c(F)c1  -1.57%
46. CN(Cc1ccc(F)cc1)[C@@H]1CN(S(=O)(=O)N(C)C)C[C@H]1O  -1.34%
47. CCC[C@@H]1CN(c2ncnc3sccc23)C[C@H]1NS(C)(=O)=O  -1.25%
48. N#CC1(C(=O)N2C[C@H](Nc3ccnc(N)n3)[C@@H](C3CC3)C2)CCOCC1  -1.2%
49. O=C(CC1CC1)N1CCC2(CCCN(CCOc3ccccc3)C2)C1 (stereo not given)  -0.861%
50. CC(C)(C)c1noc(CN2CCCc3cc(OC(F)(F)F)ccc32)n1  -0.813%
51. CCc1ccc(CC(=O)N2CCN(c3nccn3C)CC2)cc1  -0.647%
52. COc1ncccc1CNC(=O)NCCNC(=O)c1ccco1  -0.313%
53. Fc1ccc(C2(NCc3noc(C4CC4)n3)CCC2)cc1  -0.304%
54. CCc1ccc(CN2CCCC(CO)(CCOC)C2)cc1 (stereo not given)  -0.26%
55. CC(=O)N1CCC(C(=O)N(C)[C@@H]2CCC[C@@H](N3CCCC3)[C@@H]2O)CC1  -0.156%
56. CC(=O)N1CCCN(Cc2csc(C)n2)c2ccccc21  0.00333%
57. CC(C)(O)c1cc(CC2(NCC3CCCCC3)COC2)no1  0.0962%
58. CN1CCCC1CCNC(=O)Nc1ccccc1 (stereo not given)  0.238%
59. CN1CCCC1c1cncc(C(=O)NCCN2CCCCC2)n1 (stereo not given)  0.388%
60. Cc1ccc(CNC(=O)c2oc3ccccc3c2CN(C)C)n1C  0.521%
61. CCN(CCCc1ccccc1)CC1(C)Cc2c(N)nc(N)nc2O1 (stereo not given)  0.822%
62. CCN(C(=O)CN1CCC(c2cc3ccccc3[nH]2)CC1)C1CC1  0.99%
63. CCCn1ccnc1CN1CCC(Oc2cccc(F)c2)(C(=O)O)CC1  1%
64. CCN1CCNC(=O)C12CCN(S(=O)(=O)c1ccc(F)cc1)CC2  1.17%
65. CN(C)CCNC(=O)CCC1CCN(C(=O)c2ccc(O)cn2)CC1  1.23%
66. CNC(=O)C(C)(C)N1CCC[C@H]1C(=O)NCC(C)C  1.55%
67. CC(C)c1nnc(CCC(=O)N2CCCC(c3cnccn3)C2)o1 (stereo not given)  1.88%
68. O=C(c1ccccn1)N1CCC(c2nccn2Cc2ccncc2)CC1  1.94%
69. NC(=O)COc1cccc(Cn2cc(Br)cn2)c1  1.98%
70. CC(CO)NC(=O)c1ccc(NCc2cc(C#N)ccc2F)cc1 (stereo not given)  1.98%
71. O=C(CC1Cn2ncnc2NC1=O)Nc1ccc(F)c(F)c1 (stereo not given)  2.02%
72. CN(C(=O)CNCCn1cccn1)C1(C#N)CCCCC1  2.04%
73. Cn1ccnc1CN1CCN(CC(O)c2ccco2)CC1 (stereo not given)  2.38%
74. COCCNC(=O)Cn1cc(OCc2ccc(F)cc2)c(=O)cc1CO  2.73%
75. c1ccc(COC2C[C@@H]3CN(Cc4cccnc4)C[C@@H]3C2)cc1 (stereo not given in full)  2.92%
76. O=C(Nc1ccc(Cl)cc1)c1nn(C2CCS(=O)(=O)C2)c2c1CCCC2 (stereo not given)  2.96%
77. COCC(=O)N1CC[C@@H]2O[C@@H](COCc3csc(C)n3)CC[C@@H]21  3.24%
78. NCCc1cccc(CN2CCN(c3ccccc3)C(=O)C2)c1  3.47%
79. COc1ccc(NC(=O)CSc2ccc3nncn3n2)c(OC)c1  3.94%
80. CCN(C(=O)C(C)S(=O)(=O)Cc1nc(C)no1)c1ccccc1 (stereo not given)  4.03%
81. COCC1CCN(CCOc2ccc(C#N)cc2OC)CC1  4.11%
82. Cc1cnn(CCC(=O)N2CCCN(c3ncccc3C#N)CC2)c1  4.11%
83. CN(C)C(=O)N[C@H]1CN(Cc2ccc3c(c2)OCO3)[C@@H]2CCCO[C@H]12  4.32%
84. COc1ccccc1C(=O)N1CC(=O)N(Cc2ccco2)CC(O)C1 (stereo not given)  4.45%
85. CN(CCc1cnn(C)c1)C(=O)Cn1c(=O)[nH]c2ccccc21  4.5%
86. CC(NC(=O)CN1C=Nc2ccccc2S1(=O)=O)C1CC1 (stereo not given)  4.53%
87. NC(=O)c1ccc(NC(=O)Cn2cc(-c3ccccc3)ncc2=O)cc1  4.6%
88. COc1ccc(C[C@H]2CN(C(=O)c3ncccn3)CC[C@@H]2OC)cc1  4.65%
89. O=C(c1cnco1)N1CCCC(Cc2nccs2)C1 (stereo not given)  4.84%
90. O=C(Cc1csc(-c2ccc(Cl)cc2)n1)NC(C(=O)O)c1ccccc1 (stereo not given)  4.91%
91. Nc1nc(N)c2c(n1)OC1(CCN(C(=O)CC3CCCNC3)CC1)C2 (stereo not given)  5.03%
92. CCOc1ccc(CC(CNC(=O)c2occc2C)C(N)=O)cc1 (stereo not given)  5.17%
93. CC(c1cccs1)N(C)C(=O)c1cc(CN(C)Cc2ccccc2)on1 (stereo not given)  5.44%
94. CCc1noc(CC)c1CNC(=O)Nc1ccc2[nH]nnc2c1  6%
95. Cc1cnn(CCNCc2ccccc2Oc2cccnc2)c1  6.33%
96. O=C(CSC1CCc2ccccc2NC1=O)NCc1ccccc1 (stereo not given)  6.37%
97. O=S(=O)(Cc1ccccc1Cl)CC(O)CO (stereo not given)  6.44%
98. COc1ccc(Br)c(NC(=O)NCc2cnn(C)c2)c1  6.91%
99. CC(C)c1noc(CCCC(=O)Nc2cccc(F)c2)n1  7.01%
100. COc1ccc([C@@H]2CN(C(=O)CCn3cccn3)C[C@H]2NC(C)=O)cc1  7.18%
101. O=C(CC(F)(F)F)N1C[C@H]2CC[C@@H](C1)N(Cc1ccccc1)C2=O  7.71%
102. COCCN1CCC1c1cc(N)nc(C)n1 (stereo not given)  7.75%
103. COCCNC(=O)[C@H]1CN2CCC1C[C@@H]2Cn1cc(C(C)(C)C)nn1 (stereo not given in full)  7.95%
104. CN1C[C@H](c2ccccc2)[C@H]2CN(C(=O)Cc3ccc(O)cc3)CC[C@H]21  8.14%
105. CC(=O)Nc1ccc(SCC(O)COCc2ccco2)cc1 (stereo not given)  8.45%
106. CN(C)c1cc(C(F)(F)F)cc(-c2ccc(C(=O)O)cc2)n1  9.15%
107. CCn1nc(C)c2ncnc(N3CCCC(C)C3)c21 (stereo not given)  9.18%
108. O=S(=O)(c1cc(F)ccc1F)N1CCCC1c1ccco1 (stereo not given)  11.2%
109. O=S(=O)(N1CCCC1)N1CC(c2ccnc(Nc3ccccn3)n2)C1  11.8%
110. O=C(O)C1CCCN1c1nc(-c2ccc(Cl)cc2)cc(C(F)(F)F)n1 (stereo not given)  30.1%
